Screening results deposited in PubChem BioAssay by Johns Hopkins Ion Channel Center.
Sampled rows, rich in hits. Any-hit rate of the full collection: about 2.3%.
TRPC6 inh = blocks the mouse TRPC6 cation channel; Q61143; HEK293-TRPC6, membrane potential dye, ACh-evoked depolarization; active compounds read low; B-score at 10 µM; 1.1% of 310,000 active;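 active = B-score under library mean minus 3 SD, initial fluorescence not abnormally high, positive integrated signal ratio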;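 also: B-score derived from integrated fluorescence ratio over the kinetic read; more negative B-score means stronger inhibition of depolarization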
TRPC4 block = blocks the mouse TRPC4 cation channel; AID 2247; 0.39% of 300,000 active; B-score at 10 µM; Q9QUQ5; HEK293 TRPC4beta/mu-opioid, DAMGO-evoked Fluo4 calcium flux; active compounds read low;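 active = B-score over 3 SD under the library average, no early fluorescence shift, positive overall ratio signal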
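Test system – stable TRPC4beta/mu-opioid receptor HEK293 cells · Probe or stimulus – DAMGO, a submaximal dose followed by a maximal one · Dosing – one concentration per compound · Signal – Fluo4 calcium fluorescence by kinetic imaging, 5 s 1 Hz baseline · Evaluation – per-well B score of integrated baseline-normalized Fluo4 ratio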
TRPC4 act = opens the mouse TRPC4 cation channel | 0.49% of 310,000 active | AID 2237 | HEK293 TRPC4beta/mu-opioid, Fluo4 calcium fluorescence; active compounds read high | B-score at 10 µM;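 active = B-score above 5 SD of library B-scores, and initial fluorescence ratio not above library mean plus 5 SD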;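 also: positive B-score marks a calcium rise read as TRPC4 activation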
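Assay system: HEK293 cells stably co-expressing mouse TRPC4beta and mu-opioid receptor / Timing: Fluo4 dye loading 45 min at room temperature, 110 s recording / Signal: Fluo4 calcium-sensitive dye fluorescence, kinetic, 1 Hz baseline / Read-out: integrated baseline-normalised fluorescence ratio, converted to per-well B score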
TRPC6 act = activators of mouse TRPC6 channel. Q61143. 0.13% of 310,000 active. HEK293-TRPC6 membrane potential dye fluorescence; active compounds read high. B-score at 10 µM. AID 2550;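 active = B-score of the integrated fluorescence ratio above library mean plus 3 SD, and starting fluorescence ratio within library mean plus 5 SD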;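 also: higher score means more depolarization so channel activation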
TRPC4 PAM = allosterically enhances the mouse TRPC4 cation channel | HEK293 TRPC4beta/mu-opioid, DAMGO EC20, Fluo-4 Ca2+ flux; active compounds read high | B-score at 10 µM | 0.42% of 310,000 active | AID 2227;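 active = B-score of calcium response area above 5 SD of library B-scores, with initial fluorescence ratio within 5 SD of library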;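 also: B-score of integrated fluorescence ratio over time as area under calcium response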
TRPC4 sel inh 2 = mouse TRPC4 off-target activity of TRPC6 inhibitors, second screen. inhibition, % at 10 µM. 42% of 920 active. shares compounds with TRPC6 inh. HEK293 TRPC4/MOR, membrane potential dye fluorescence; channel activated by saturating DAMGO dose;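 active = compounds whose fluorescence signal differed from control wells by over 3 SD, either direction, in both duplicate plates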
TRPC4 spec = mouse TRPC4 off-target activity of TRPC6 inhibitors | HEK293 TRPC4/mu-opioid, membrane potential fluorescence | 61% of 920 active | activity change, negative = inhibition, % at 10 µM | shares compounds with TRPC6 inh;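 active = rise or fall in signal beyond 3 SD of buffer-only wells in both replicate plates, either sign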;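 also: integrated kinetic ratio of fluorescence range over baseline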
HEK293 MPD ctr 2-1 = second check of TRPC6 inhibitor effects in parental HEK293 cells | 31% of 920 active | shares compounds with TRPC6 inh | signal change vs control, % at 10 µM | parental HEK293 membrane potential dye fluorescence; maximal acetylcholine challenge after compound addition;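 active = membrane potential signal moving either way by over 3 SD of the maximum-effect control, in both duplicate plates, meaning non-specific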
HEK293 MPD ctr-1 = checks TRPC6 inhibitor effects in parental HEK293 cells. shares compounds with TRPC6 inh. parental HEK293 membrane potential dye fluorescence. membrane potential signal change, % at 10 µM. 60% of 920 active. AID 2780;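 active = membrane potential signal shifting up or down by more than 3 SD of buffer-only wells, on both duplicate plates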
HEK293 MPD ctr-2 = counter-screen for TRPC6 modulators: effect in parental HEK293 cells. shares compounds with TRPC6 inh. membrane potential signal change, % at 10 µM. AID 488924. membrane potential dye fluorescence. 51% of 2,400 active;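 active = membrane potential signal moves up or down beyond 5 SD from buffer-only wells, on both duplicate plates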
HEK293 MPD ctr 2-2 = parental HEK293 nonspecific activity of TRPC6 modulators, second screen; shares compounds with TRPC6 inh; membrane potential dye fluorescence; after compound, maximal acetylcholine stimulation; inhibition, % at 10 µM; 14% of 2,400 active; AID 488926;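 active = membrane potential signal drops by more than 5 SD from the mean control signal, in both duplicate plates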;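 also: plate controls were acetylcholine ECmax control wells for no effect and buffer only wells for full effect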
TRPC4/MOR mod = selectivity of TRPC6 modulators against mouse TRPC4. 69% of 2,400 active. HEK293 TRPC4/mu-opioid, membrane potential fluorescence. percent change from control (negative = decrease, positive = increase), % at 10 µM. shares compounds with TRPC6 inh;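 active = membrane potential signal moved up or down beyond 5 SD of buffer control wells, in both duplicate plates, actives on both sides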;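 also: plate controls were assay buffer wells for no effect and DAMGO maximal-effect wells for full effect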
TRPC4/MOR inh 2 = mouse TRPC4 off-target activity of TRPC6 modulators, second screen; shares compounds with TRPC6 inh; inhibition, % at 10 µM; 55% of 2,400 active; HEK293 TRPC4/mu-opioid, membrane potential dye fluorescence; stimulated with maximal-effect DAMGO;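 active = drop in membrane potential signal beyond 5 SD of the control wells in both duplicate plates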;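 also: TRPC4 counter screen for TRPC6 hits run under conditions tuned for TRPC6 not TRPC4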
TRPC6 inh conf = confirmation of mouse TRPC6 inhibitors; shares compounds with TRPC6 inh; HEK293-TRPC6, membrane potential dye, ACh-evoked depolarization; inhibition, % at 10 µM; 43% of 3,300 active; AID 488960;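 active = fluorescence ratio falls more than 5 SD below the full-stimulation control mean, in both duplicate runs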;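 also: integrated fluorescence ratio of peak minus minimum over baseline after agonist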
TRPC6 act conf = mouse TRPC6 activator confirmation | shares compounds with TRPC6 inh | HEK293-TRPC6 membrane potential dye fluorescence, FDSS | activation, % at 10 µM | 11% of 2,800 active;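 active = ratio signal rise beyond 5 SD above unstimulated control wells' mean, seen in both duplicate runs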;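 also: plate controls were buffer EC0 wells for no effect and acetylcholine ECmax response for full effect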
An asterisk follows results filed as active.

Screening CSc1ncc(Cl)c(C(=O)Nc2ccccc2[N+](=O)[O-])n1 returned TRPC6 inh inactive, TRPC4 block inactive, TRPC4 act inactive, TRPC6 act inactive and TRPC4 PAM inactive.
`COc1cc(C(=O)NNC(=S)NC(=O)/C=C/c2ccccc2)cc(OC)c1OC` gave TRPC6 inh inactive, TRPC4 block inactive, TRPC4 act inactive, TRPC6 act inactive and TRPC4 PAM inactive.
Screening COc1ccc(C2=NCCc3cc(OC)c(OC)cc32)cc1OC returned TRPC6 inh -7.38*, TRPC4 block inactive, TRPC4 act inactive, TRPC6 act inactive, TRPC4 PAM inactive, HEK293 MPD ctr-2 -410.0%*, HEK293 MPD ctr 2-2 inactive, TRPC4/MOR mod -70.5%*, TRPC4/MOR inh 2 61.5%*, TRPC6 inh conf 63.0%* and TRPC6 act conf inactive.
For CCC[N+]1(CC#CC(O)(c2ccccc2)C2CCCCC2)CCCCC1 (centres undefined) the results were TRPC6 inh inactive, TRPC4 block inactive, TRPC4 act inactive, TRPC6 act inactive and TRPC4 PAM inactive.
`O=c1c2ccccc2c(C=NC2CCN(Cc3ccccc3)CC2)c(O)n1Cc1ccc2c(c1)OCO2` gave TRPC6 inh inactive, TRPC4 block inactive, TRPC4 act inactive, TRPC6 act inactive and TRPC4 PAM inactive.
For CC(C)(C)c1nnc(NC(=O)Cc2ccccc2[N+](=O)[O-])s1 the results were TRPC6 inh -6.36*, TRPC4 block inactive, TRPC4 act inactive, TRPC6 act inactive, TRPC4 PAM inactive, HEK293 MPD ctr-2 inactive, HEK293 MPD ctr 2-2 inactive, TRPC4/MOR mod inactive, TRPC4/MOR inh 2 inactive, TRPC6 inh conf inactive and TRPC6 act conf inactive.
For CS(=O)(=O)N1CCC(C(=O)Nc2ccc(F)cc2F)CC1 the results were TRPC6 inh -6.35*, TRPC4 block inactive, TRPC4 act inactive, TRPC6 act inactive, TRPC4 PAM inactive, HEK293 MPD ctr-2 inactive, HEK293 MPD ctr 2-2 inactive, TRPC4/MOR mod 12.0%*, TRPC4/MOR inh 2 inactive and TRPC6 inh conf inactive.
`Cc1cccc(C(=O)Nc2sc3c(c2C(=O)O)CCCC3)c1` gave TRPC6 inh inactive, TRPC4 block inactive, TRPC4 act inactive, TRPC6 act inactive and TRPC4 PAM inactive.
